Measured values from different studies.
pEC50, pIC50: −log10 of the molar value. Converted amounts (≈) assume the structure as drawn.

| Structure (SMILES) | organism | assay | test system | setting | endpoint | result |
| --- | --- | --- | --- | --- | --- | --- |
| O=C(Nc1cccc(Cl)c1)Nc1ncc(CCNc2ncnc3ccsc23)s1 | Plasmodium berghei | parasite growth, luciferase | human | liver stage | pIC50 | 5.38 |
| O=c1cccc(C2CCCCC2)n1O | Candida albicans | microbial growth | ATCC90028 | – | MIC80 | 1.9 µM (≈ 0.367 µg/mL) |
| OC(Cn1cncn1)(Cn1cncn1)c1ccc(F)cc1F | Candida albicans | microbial killing | – | – | MFC | 40 µM (≈ 12.3 µg/mL) |
| O=c1c2ccccc2[se]n1-c1ccccc1 | Trypanosoma brucei | parasite growth | – | blood stage | pEC50 | 5.53 |
| COC(=O)c1cc(-c2cccc(NC(=S)Nc3cccc(Br)c3)c2)on1 | Mycobacteroides chelonae | microbial growth, broth dilution | ATCC35752 | 48 h | MIC | > 64 µg/mL |
| Cc1ccc(/C=C/c2nc3ccccc3c(=O)n2-c2cccc(O)c2)cc1 | Enterococcus faecium | microbial growth, broth dilution | NCTC7171 | – | MIC | > 128 µg/mL |
| COc1ccc(Cc2cc(C)cc(=O)n2O)cc1 | Candida albicans | microbial growth | ATCC90028 | – | MIC80 | 2.3 µM (≈ 0.564 µg/mL) |
| CN(C)C(=O)/C(C#N)=C/c1ccc(-c2nc3cnc4[nH]ccc4c3n2C2CCCCC2)o1 | Murine coronavirus | viral replication | – | 1 µM, 10 h | inhibition | 36% |
| COC(=O)c1cc(-c2cccc(NC(=O)Nc3ccc(Cl)cc3Cl)c2)on1 | Mycobacteroides chelonae | microbial growth, broth dilution | ATCC35752 | 48 h | MIC | > 64 µg/mL |
| Cc1nc(N)sc1-c1ccnc(Nc2ccc(N3CCOCC3)cc2)n1 | Plasmodium berghei | parasite growth, luciferase | human | liver stage | pIC50 | 6.34 |
| N#Cc1ccc(/C=C/c2nc3ccccc3c(=O)n2-c2cccc([N+](=O)[O-])c2)cc1 | Enterococcus faecium | microbial growth, broth dilution | NCTC7171 | – | MIC | > 128 µg/mL |
| COC(=O)c1cc(-c2cccc(NC(=S)Nc3ccc(Cl)cc3)c2)on1 | Mycobacteroides chelonae | microbial growth, broth dilution | ATCC35752 | 48 h | MIC | > 64 µg/mL |
| Nc1cccc(-n2c(/C=C/c3ccc(F)cc3)nc3ccccc3c2=O)c1 | Enterococcus faecium | microbial growth, broth dilution | NCTC7171 | – | MIC | 128 µg/mL (≈ 358 µM) |
| Cc1cc(C2CCCCC2)n(O)c(=O)c1 | Candida albicans | microbial growth | ATCC90028 | – | MIC80 | 1.9 µM (≈ 0.394 µg/mL) |
| O=c1c2ccccc2nc(/C=C/c2ccccc2F)n1-c1cccc(O)c1 | Enterococcus faecium | microbial growth, broth dilution | NCTC7171 | – | MIC | 32 µg/mL (≈ 89.3 µM) |
| COC(=O)c1cc(-c2cccc(NC(=O)Nc3ccccc3OC)c2)on1 | Mycobacteroides chelonae | microbial growth, broth dilution | ATCC35752 | 48 h | MIC | > 64 µg/mL |
| O=c1c2ccccc2nc(/C=C/c2ccc3c(c2)OCO3)n1-c1cccc(O)c1 | Enterococcus faecium | microbial growth, broth dilution | NCTC7171 | – | MIC | > 128 µg/mL |
| COC(=O)c1cc(-c2cccc(NC(=S)Nc3ccc(F)cc3F)c2)on1 | Mycobacteroides chelonae | microbial growth, broth dilution | ATCC35752 | 48 h | MIC | 16 µg/mL (≈ 41.1 µM) |
| Cc1ccc(-c2nc3ccccc3c(=O)n2-c2cccc(O)c2)cc1 | Enterococcus faecium | microbial growth, broth dilution | NCTC7171 | – | MIC | > 128 µg/mL |
| COC(=O)c1cc(-c2cccc(NC(=O)Nc3ccc(C)c(Cl)c3)c2)on1 | Mycobacteroides chelonae | microbial growth, broth dilution | ATCC35752 | 48 h | MIC | > 64 µg/mL |
